Measurements published in ChEMBL document CHEMBL5046219, “Optimization of N-Phenylpropenoyl-l-amino Acids as Potent and Selective Inducible Nitric Oxide Synthase Inhibitors for Parkinson's Disease” (J Med Chem, 2021).
Activity calls are given as the source filed them. The calls are words filed in the database; no cut-off is given here.

Tests used:
Homo sapiens = organism: Homo sapiens; experiment: Selectivity ratio of IC50 for human eNOS to IC50 for human iNOS
Summary of the method: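 Human iNOS, eNOS or nNOS was incubated 1 h at 37 °C in 50 mM HEPES with 10 nM [3H]arginine and [14C]citrulline internal standard. Cofactors were NADP⁺, G6P, G6P dehydrogenase, MgCl2, FAD, FMN and BH4. eNOS and nNOS reactions also contained 25 nM calmodulin, 0.5 mM CaCl2 and 3.5 mM glutathione. Reactions were stopped with MES and passed through cation exchange resin, and [3H]citrulline was counted. Background was set with 10 μM AMT. IC50 values came from eight concentrations (0.01–10 μM), in three repeated experiments.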

[1] = target: Nitric oxide sythases; iNOS & nNOS (Homo sapiens) (UniProt P29475+P35228); experiment: Selectivity ratio of IC50 for human nNOS to IC50 for human iNOS; assay type: protein assay
Nitric oxide sythases; iNOS & nNOS (Homo sapiens), sequence (P29475 whole entry, looked up): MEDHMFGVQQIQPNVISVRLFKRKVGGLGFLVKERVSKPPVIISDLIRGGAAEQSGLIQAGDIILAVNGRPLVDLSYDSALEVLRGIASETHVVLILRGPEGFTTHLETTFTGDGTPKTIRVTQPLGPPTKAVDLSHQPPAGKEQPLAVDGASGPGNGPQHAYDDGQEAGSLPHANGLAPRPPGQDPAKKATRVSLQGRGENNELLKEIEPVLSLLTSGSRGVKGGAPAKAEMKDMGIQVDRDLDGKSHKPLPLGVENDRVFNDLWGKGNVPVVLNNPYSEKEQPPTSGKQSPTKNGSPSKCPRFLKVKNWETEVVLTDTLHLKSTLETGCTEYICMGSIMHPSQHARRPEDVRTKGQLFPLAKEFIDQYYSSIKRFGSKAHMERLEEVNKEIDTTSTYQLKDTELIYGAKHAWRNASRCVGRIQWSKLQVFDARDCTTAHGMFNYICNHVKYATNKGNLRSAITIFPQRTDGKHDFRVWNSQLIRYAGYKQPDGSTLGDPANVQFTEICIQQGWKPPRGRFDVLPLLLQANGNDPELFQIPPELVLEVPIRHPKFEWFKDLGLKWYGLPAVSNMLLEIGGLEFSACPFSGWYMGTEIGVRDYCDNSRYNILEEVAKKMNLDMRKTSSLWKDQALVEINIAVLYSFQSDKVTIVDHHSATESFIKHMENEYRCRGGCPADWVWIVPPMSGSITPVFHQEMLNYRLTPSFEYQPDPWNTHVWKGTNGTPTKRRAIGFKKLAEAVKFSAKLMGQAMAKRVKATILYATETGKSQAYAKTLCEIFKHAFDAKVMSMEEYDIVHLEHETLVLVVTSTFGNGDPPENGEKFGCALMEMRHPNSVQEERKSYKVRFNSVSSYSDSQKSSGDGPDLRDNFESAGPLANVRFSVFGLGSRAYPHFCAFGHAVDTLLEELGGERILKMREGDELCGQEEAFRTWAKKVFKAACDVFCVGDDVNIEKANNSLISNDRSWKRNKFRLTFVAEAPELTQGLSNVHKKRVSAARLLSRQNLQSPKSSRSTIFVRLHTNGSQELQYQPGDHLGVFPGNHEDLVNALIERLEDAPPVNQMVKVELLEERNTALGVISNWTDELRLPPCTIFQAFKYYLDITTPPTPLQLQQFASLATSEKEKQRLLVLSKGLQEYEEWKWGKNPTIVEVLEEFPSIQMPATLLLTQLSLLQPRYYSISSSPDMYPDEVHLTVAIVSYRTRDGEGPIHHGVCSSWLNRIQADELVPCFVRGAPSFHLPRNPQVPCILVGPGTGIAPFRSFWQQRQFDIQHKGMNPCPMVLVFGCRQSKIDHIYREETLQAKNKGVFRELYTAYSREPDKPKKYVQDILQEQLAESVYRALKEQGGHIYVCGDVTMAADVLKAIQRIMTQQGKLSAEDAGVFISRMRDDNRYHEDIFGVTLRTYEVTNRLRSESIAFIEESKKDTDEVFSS
Nitric oxide sythases; iNOS & nNOS (Homo sapiens), sequence (P35228 whole entry, looked up): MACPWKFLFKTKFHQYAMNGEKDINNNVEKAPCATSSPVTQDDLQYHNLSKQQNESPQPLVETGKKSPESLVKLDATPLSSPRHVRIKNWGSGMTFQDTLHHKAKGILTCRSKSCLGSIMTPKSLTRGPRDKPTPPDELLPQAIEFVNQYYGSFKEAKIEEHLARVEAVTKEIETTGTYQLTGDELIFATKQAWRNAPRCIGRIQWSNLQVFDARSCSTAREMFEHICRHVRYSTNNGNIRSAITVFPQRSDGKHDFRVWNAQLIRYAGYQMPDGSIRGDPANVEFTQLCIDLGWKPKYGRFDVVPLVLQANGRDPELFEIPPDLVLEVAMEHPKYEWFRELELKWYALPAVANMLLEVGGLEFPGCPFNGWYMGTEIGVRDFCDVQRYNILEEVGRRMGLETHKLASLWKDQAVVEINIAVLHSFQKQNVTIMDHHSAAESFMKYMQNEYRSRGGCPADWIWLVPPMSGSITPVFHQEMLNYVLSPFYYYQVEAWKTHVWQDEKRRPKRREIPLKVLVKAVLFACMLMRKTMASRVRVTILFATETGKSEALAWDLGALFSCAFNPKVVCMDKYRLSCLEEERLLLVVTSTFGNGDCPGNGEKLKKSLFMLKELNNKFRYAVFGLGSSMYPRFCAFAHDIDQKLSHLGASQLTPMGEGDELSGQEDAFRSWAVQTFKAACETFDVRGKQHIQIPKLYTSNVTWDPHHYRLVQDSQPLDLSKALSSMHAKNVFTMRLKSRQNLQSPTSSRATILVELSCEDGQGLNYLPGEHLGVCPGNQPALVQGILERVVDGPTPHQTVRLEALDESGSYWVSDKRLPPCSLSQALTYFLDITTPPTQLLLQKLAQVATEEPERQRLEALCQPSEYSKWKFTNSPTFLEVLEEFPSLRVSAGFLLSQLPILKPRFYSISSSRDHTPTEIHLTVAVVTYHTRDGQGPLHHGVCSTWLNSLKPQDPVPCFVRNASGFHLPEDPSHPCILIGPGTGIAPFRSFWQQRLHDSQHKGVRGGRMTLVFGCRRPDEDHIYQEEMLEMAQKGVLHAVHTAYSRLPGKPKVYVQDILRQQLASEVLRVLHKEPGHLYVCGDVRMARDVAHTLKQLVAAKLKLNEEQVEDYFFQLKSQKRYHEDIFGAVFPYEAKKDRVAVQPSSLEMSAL
Summary of the method: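 Human nNOS and human iNOS each converting [³H]arginine (10 nM) to [³H]citrulline, with [¹⁴C]citrulline (80−120 nM) as internal standard, in 50 mM HEPES at 37 °C for 1 h. Cofactors were NADP⁺, G6P/G6PDH, MgCl₂, FAD, FMN and BH₄; nNOS also had calmodulin, CaCl₂ and glutathione. Eight concentrations (0.01−10 μM). Stopped with MES, passed over cation-exchange resin, filtrate counted. Background set with 10 μM AMT. Each IC50 from a curve, repeated three times.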

[2] = target: Nitric oxide synthase, inducible (Homo sapiens, UniProt P35228); experiment: Inhibition of human iNOS assessed as reduction in L-[3H]-citrulline level using L-[3H]-arginine as substrate incubated for 1 hr
Nitric oxide synthase, inducible, sequence (P35228 whole entry): as the sequence (P35228 whole entry, looked up) above

BV-2 = experiment: Anti-neuroinflammation in mouse BV-2 cells assessed as inhibition of LPS-induced NO production at 1 uM preincubated for 6 hrs followed by LPS addition measured after 24 hrs by Griess reagent based assay; assay type: functional
Summary of the method: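 BV-2 murine microglia were grown in DMEM with 10% FBS at 37 °C and 5% CO2, then seeded at 5 × 10³ cells/well. After 24 h, compound was added at 1 μM. LPS (500 ng/mL) followed 6 h later. After a further 24 h, medium was collected and NO was read at 540 nm with a colorimetric NO detection kit.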

Nitric oxide synthase 3 = target: T1, Nitric oxide synthase 3 (Homo sapiens, UniProt P29474); experiment: Inhibition of human eNOS assessed as reduction in L-[3H]-citrulline level using L-[3H]-arginine as substrate incubated for 1 hr
T1 sequence (P29474 whole entry): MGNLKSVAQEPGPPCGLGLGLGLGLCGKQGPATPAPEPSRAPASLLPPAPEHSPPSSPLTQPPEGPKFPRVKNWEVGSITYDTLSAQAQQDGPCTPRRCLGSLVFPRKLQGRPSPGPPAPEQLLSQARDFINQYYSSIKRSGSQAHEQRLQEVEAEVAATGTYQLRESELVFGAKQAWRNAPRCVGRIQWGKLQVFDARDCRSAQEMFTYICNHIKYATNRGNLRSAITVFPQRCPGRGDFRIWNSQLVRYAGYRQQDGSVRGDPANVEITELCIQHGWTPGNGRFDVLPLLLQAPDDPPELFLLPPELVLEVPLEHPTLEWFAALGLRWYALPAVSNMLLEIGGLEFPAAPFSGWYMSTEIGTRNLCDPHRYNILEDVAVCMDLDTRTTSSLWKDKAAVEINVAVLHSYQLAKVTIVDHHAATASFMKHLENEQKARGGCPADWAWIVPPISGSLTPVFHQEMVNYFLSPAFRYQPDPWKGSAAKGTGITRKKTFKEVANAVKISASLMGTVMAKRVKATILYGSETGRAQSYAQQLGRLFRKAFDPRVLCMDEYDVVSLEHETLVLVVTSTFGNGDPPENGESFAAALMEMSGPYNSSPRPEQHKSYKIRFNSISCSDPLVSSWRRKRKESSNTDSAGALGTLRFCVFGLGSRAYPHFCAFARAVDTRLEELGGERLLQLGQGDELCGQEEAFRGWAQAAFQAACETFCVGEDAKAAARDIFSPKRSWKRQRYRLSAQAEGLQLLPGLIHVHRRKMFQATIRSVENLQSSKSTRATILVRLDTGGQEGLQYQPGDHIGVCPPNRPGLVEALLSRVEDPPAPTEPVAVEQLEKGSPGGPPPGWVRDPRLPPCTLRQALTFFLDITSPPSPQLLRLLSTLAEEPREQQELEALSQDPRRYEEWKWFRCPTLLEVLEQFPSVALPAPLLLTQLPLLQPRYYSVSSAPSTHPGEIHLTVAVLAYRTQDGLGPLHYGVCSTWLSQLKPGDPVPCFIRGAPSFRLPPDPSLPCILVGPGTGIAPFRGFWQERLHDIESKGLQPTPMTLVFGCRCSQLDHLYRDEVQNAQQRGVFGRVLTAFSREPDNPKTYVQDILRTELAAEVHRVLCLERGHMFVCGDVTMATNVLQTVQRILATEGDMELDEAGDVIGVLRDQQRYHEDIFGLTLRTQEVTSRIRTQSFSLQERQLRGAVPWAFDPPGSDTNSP

Nitric oxide synthase 1 = Nitric oxide synthase 1 (Homo sapiens, UniProt P29475); experiment: Inhibition of human nNOS assessed as reduction in L-[3H]-citrulline level using L-[3H]-arginine as substrate incubated for 1 hr
Nitric oxide synthase 1, sequence (P29475 whole entry): as the sequence (P29475 whole entry, looked up) above

[3] = Effective permeability of compound in PBS buffer at pH 7.4 at 200 uM incubated for 17 hrs by PAMPA-BBB assay; assay type: ADME; conditions: read-out: Peff
Summary of the method: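 PAMPA-BBB: the donor filter was coated with porcine brain lipid (20 mg/mL in dodecane). Compound was loaded at 200 μM in 10 mM PBS pH 7.4, with PBS as acceptor. Plates were incubated 17 h at 25 °C in saturated humidity with 100 rpm orbital shaking. Donor and acceptor concentrations were read by UV and Pe was calculated from the flux equation. Values are the mean of triplicates with SD.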

[4] = Cmax in Balb/c mouse brain at 30 mg/kg, po administered as single dose measured upto 24 hrs by LC-MS analysis; assay type: ADME, organism-based; design: route oral, dose 30 mg/kg, time <=24
Summary of the method: (§1)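 Male BALB/c mice were fasted 16 h and then given a single intragastric dose of 30 mg/kg. Blood and brain were collected after decapitation at 5, 10, 15 and 30 min and at 1, 2, 6, 8, 12 and 24 h. Plasma was obtained by centrifugation and brains were homogenized in saline. Samples underwent methanol protein precipitation and single-quadrupole LC-MS on a C18 column at 30 °C, using isocratic 40% acetonitrile with 0.1% formic acid.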

[5] = AUC (0 to infinity) in Balb/c mouse brain at 30 mg/kg, po administered as single dose measured upto 24 hrs by LC-MS analysis; assay type: ADME, organism-based; design: route oral, dose 30 mg/kg, time <=24; summary of the method: as §1
[6] = Half life in Balb/c mouse blood at 30 mg/kg, po administered as single dose measured upto 24 hrs by LC-MS analysis; assay type: ADME, organism-based; summary of the method: as §1
[7] = AUC (0 to infinity) in Balb/c mouse blood at 30 mg/kg, po administered as single dose measured upto 24 hrs by LC-MS analysis; assay type: ADME, organism-based; design: route oral, dose 30 mg/kg, time <=24; summary of the method: as §1
[8] = Half life in Balb/c mouse brain at 30 mg/kg, po administered as single dose measured upto 24 hrs by LC-MS analysis; assay type: ADME, organism-based; summary of the method: as §1
[9] = Cmax in Balb/c mouse blood at 30 mg/kg, po administered as single dose measured upto 24 hrs by LC-MS analysis; assay type: ADME, organism-based; design: route oral, dose 30 mg/kg, time <=24; summary of the method: as §1

Row | Compound | Ratio IC50 (Homo sapiens) | Ratio IC50 [1] | IC50 [2] | IC50 (Nitric oxide synthase 3) | IC50 (Nitric oxide synthase 1) | Papp at 17 h, 200 µM [3] | Cmax [4] | AUC(0-inf) [5] | half-life [6] | AUC(0-inf) [7] | half-life [8] | Cmax [9] | Activity (BV-2)
1 | CC(=N)NCc1cccc(CN)c1 [1400W] |  |  |  |  |  | 3.18 ×10⁻⁶ cm/s |  |  |  |  |  |  | 
2 | O=C(/C=C/c1ccc(Cl)c(Cl)c1)N[C@@H](Cc1ccc(F)cc1)C(=O)O | 165 | 149 | 0.993 µM | 164 µM | 149 µM |  |  |  |  |  |  |  | Active
3 | CC(C)C[C@H](NC(=O)/C=C/c1ccc(Cl)c(Cl)c1)C(=O)O | 39 | 39 | 0.765 µM | 29.7 µM | 29.6 µM |  |  |  |  |  |  |  | Active

Continued, in another order:

Row | Ratio IC50 (Homo sapiens) | Ratio IC50 [1] | IC50 [2] | IC50 (Nitric oxide synthase 3) | IC50 (Nitric oxide synthase 1) | Papp at 17 h, 200 µM [3] | Cmax [4] | AUC(0-inf) [5] | half-life [6] | AUC(0-inf) [7] | half-life [8] | Cmax [9] | Compound | Activity (BV-2)
4 | 180 | 153 | 0.82 µM | 147 µM | 126 µM |  |  |  |  |  |  |  | O=C(/C=C/c1ccccc1Cl)N[C@@H](Cc1ccc(F)cc1)C(=O)O | Active
5 | 52 | 45 | 0.892 µM | 46.6 µM | 40.3 µM | 1.23 ×10⁻⁶ cm/s | 40.2 ng/mL | 567 ng·h/mL | 1.2 h | 3450 ng·h/mL | 0.9 h | 1000 ng/mL | COc1cc(/C=C/C(=O)N[C@H](Cc2ccc(O)cc2)C(=O)O)ccc1O | 
